Legend:
[1] = target: Interleukin-1 receptor type 1 (Mus musculus) (UniProt P13504); assay: Inhibition of mouse IL-1 receptor at 10 uM relative to control
Procedure, shortened: (§1)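 Single-concentration screen at 10 μM within a commercial lead-profiling panel of 68 GPCRs, ion channels and transporters. Activity read as percent inhibition of specific radioligand binding to each target.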

[2] = test system: Mus musculus; assay: Toxicity in wild-type C57/B6 mouse assessed as sedation at 50 mg/kg, ip; format: organism-based; conditions: in vivo
[3] = target: T1, Glutamate NMDA receptor (Rattus norvegicus) (UniProt P35439+Q00959+Q00960+Q00961+Q62645+Q8VHN2+Q9R1M7); assay: Displacement of [3H]-MDL-105519 from glutamate NMDA receptor glycine binding site in Wistar rat cerebral cortical membrane at 10 uM after 30 mins by scintillation counting method relative to control; procedure, shortened: as §1
[4] = target: L-type calcium channel, benzothiazepine site (Rattus norvegicus, UniProt P22002+P27732+Q02485); assay: Inhibition of rat L-type calcium channel benzothiazepine site at 10 uM relative to control; format: protein assay
[5] = species: Mus musculus; assay: Displacement of [3H] PDBu from phorbol ester receptor in ICR mouse brain membranes at 10 uM after 60 mins by scintillation counting method relative to control; format: cell membranes; conditions: Membrane
Procedure, shortened: (§2)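 Single-concentration screen at 10 μM in an outsourced profiling panel of 68 GPCRs, ion channels and transporters. Activity read out as percent inhibition of specific radioligand binding.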

[6] = test system: Mus musculus; assay: Antipsychotic activity in wild-type contextual fear conditioning C57/B6 mouse model assessed as pro-cognitive effects on associative learning by measuring freezing at 50 mg/kg, ip treated 15 mins prior to training measured during 3 mins testing period (reference value: 65.5 +/- […])
[7] = target: Muscarinic acetylcholine receptor M3 (Homo sapiens) (UniProt P20309); assay: Displacement of [3H] N-methylscopolamine from recombinant human M3 receptor expressed in CHOK1 cell membranes at 10 uM after 120 mins by scintillation counting method relative to control; procedure, shortened: as §2
[8] = target: Neuropeptide Y receptor type 1 (Homo sapiens) (UniProt P25929); assay: Displacement of [125I] Peptide YY from Y1 receptor in human SK-N-MC cell membrane at 10 uM after 60 mins by scintillation counting method relative to control; format: cell membranes; procedure, shortened: as §2
Chain of Neuropeptide Y receptor type 1 (Homo sapiens) (P25929 whole entry): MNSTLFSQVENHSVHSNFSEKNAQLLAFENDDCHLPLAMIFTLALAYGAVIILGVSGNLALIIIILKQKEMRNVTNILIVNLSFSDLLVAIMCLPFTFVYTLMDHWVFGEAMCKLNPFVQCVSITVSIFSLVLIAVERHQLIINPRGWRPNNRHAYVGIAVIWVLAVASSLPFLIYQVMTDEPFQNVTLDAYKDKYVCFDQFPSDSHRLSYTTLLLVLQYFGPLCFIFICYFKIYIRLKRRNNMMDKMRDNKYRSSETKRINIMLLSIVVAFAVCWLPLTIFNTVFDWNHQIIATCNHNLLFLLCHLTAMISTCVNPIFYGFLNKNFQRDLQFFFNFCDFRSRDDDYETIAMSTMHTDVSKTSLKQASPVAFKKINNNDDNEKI

[9] = target: Metabotropic glutamate receptor 6 (Homo sapiens, UniProt O15303); assay: Positive allosteric modulation of human mGlu6 receptor expressed in HEK cells assessed as increase in glutamate-induced calcium flux incubated for 142 secs followed by glutamate addition measured after 120 secs by Fluo4-AM dye based fluorescence assay; format: functional, cell-based
[10] = target: Prostaglandin E2 receptor EP4 subtype (Homo sapiens) (UniProt P35408); assay: Displacement of [3H] prostaglandin E2 from recombinant human EP4 receptor expressed in rat Chem1 cell membranes at 10 uM measured after 120 mins by scintillation counting method relative to control; procedure, shortened: as §2
[11] = target: Metabotropic glutamate receptor 1 (Rattus norvegicus, UniProt P23385); assay: Negative allosteric modulation of rat mGlu1 receptor expressed in HEK cells assessed as decrease in glutamate-induced thallium flux incubated for 142 secs followed by glutamate addition measured after 120 secs by Fluo4-AM dye based fluorescence assay; format: functional, cell-based
Chain of Metabotropic glutamate receptor 1 (P23385 whole entry): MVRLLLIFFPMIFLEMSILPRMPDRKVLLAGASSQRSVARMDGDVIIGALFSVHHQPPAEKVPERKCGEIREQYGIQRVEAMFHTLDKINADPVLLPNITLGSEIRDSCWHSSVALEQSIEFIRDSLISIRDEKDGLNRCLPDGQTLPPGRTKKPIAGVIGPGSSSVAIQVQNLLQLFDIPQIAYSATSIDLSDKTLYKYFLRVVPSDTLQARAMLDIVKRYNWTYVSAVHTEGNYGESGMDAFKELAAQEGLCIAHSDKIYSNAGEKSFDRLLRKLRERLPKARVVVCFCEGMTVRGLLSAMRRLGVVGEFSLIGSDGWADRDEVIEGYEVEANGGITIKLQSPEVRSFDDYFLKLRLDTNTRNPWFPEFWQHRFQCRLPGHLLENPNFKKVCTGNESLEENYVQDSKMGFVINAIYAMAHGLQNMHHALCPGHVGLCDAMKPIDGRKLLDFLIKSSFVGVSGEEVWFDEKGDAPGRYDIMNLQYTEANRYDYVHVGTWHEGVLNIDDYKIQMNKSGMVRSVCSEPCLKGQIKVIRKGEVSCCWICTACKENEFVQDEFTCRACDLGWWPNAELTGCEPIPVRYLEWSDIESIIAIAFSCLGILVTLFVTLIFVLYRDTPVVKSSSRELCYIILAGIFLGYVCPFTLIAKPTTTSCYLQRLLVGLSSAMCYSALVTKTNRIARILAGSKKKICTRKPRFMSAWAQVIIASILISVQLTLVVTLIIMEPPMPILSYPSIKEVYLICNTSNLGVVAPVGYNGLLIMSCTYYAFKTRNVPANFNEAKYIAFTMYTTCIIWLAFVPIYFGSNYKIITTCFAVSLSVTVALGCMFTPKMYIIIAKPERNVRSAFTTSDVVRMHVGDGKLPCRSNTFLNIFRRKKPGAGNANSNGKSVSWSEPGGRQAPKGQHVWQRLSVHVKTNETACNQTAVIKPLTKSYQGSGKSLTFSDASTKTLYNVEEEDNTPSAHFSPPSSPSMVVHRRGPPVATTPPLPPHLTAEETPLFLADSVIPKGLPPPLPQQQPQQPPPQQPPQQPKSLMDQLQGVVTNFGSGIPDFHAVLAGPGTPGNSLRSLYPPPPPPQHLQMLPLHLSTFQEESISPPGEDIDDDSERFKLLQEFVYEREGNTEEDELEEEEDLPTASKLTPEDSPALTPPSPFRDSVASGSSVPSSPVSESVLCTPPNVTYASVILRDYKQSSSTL

[12] = target: Muscarinic acetylcholine receptor M2 (Homo sapiens) (UniProt P08172); assay: Displacement of [3H] N-methylscopolamine from recombinant human M2 receptor expressed in CHOK1 cell membranes at 10 uM after 120 mins by scintillation counting method relative to control; procedure, shortened: as §2
[13] = target: T1, Glutamate NMDA receptor (Rattus norvegicus); assay: Displacement of [3H] TCP from glutamate NMDA receptor phencyclidine binding site in Wistar rat cerebral cortical membrane at 10 uM after 45 mins by scintillation counting method relative to control; procedure, shortened: as §2
[14] = target: Cytochrome P450 2C9 (Homo sapiens, UniProt P11712); assay: Inhibition of CYP2C9 in human liver microsomes using diclofenac as substrate preincubated for 15 mins followed by NADPH addition measured after 8 mins by LC-MS/MS analysis; format: ADME
Chain of Cytochrome P450 2C9 (P11712 whole entry): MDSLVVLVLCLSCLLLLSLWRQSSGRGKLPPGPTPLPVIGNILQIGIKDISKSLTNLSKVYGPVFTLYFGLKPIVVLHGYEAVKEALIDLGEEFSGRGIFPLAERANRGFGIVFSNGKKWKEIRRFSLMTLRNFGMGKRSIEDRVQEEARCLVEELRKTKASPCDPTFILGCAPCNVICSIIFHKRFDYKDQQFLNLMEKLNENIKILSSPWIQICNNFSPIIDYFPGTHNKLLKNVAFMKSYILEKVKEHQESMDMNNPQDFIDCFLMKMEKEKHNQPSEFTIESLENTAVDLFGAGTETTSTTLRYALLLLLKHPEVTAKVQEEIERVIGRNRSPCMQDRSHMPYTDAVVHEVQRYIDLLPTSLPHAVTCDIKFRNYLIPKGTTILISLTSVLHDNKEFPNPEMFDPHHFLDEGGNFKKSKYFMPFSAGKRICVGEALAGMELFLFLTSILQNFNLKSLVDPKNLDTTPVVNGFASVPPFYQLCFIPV

[15] = target: 5-hydroxytryptamine receptor 2B (Homo sapiens) (UniProt P41595); assay: Displacement of [3H] LSD from full length human recombinant 5-HT2B receptor expressed in CHOK1 cell membranes at 10 uM after 60 mins by scintillation counting method relative to control; procedure, shortened: as §2
[16] = target: Adenosine receptor A3 (Homo sapiens) (UniProt P0DMS8); assay: Displacement of [125I] AB-MECA from full length human recombinant A3 receptor expressed in CHOK1 cell membranes at 10 uM after 60 mins by scintillation counting method relative to control; procedure, shortened: as §2
Chain of Adenosine receptor A3 (Homo sapiens) (P0DMS8 whole entry): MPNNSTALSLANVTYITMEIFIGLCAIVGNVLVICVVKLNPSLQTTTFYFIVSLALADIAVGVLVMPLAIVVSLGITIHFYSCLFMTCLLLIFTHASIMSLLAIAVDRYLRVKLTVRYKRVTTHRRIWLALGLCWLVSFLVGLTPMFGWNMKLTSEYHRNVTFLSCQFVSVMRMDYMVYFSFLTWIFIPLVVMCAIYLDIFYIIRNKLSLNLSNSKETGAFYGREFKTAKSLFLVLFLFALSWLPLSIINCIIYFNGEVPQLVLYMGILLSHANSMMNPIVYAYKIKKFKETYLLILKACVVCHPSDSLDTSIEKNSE

[17] = target: hERG (KCNH2) (Homo sapiens, UniProt Q12809); assay: Displacement of [3H] astemizole from full length human recombinant ERG receptor expressed in HEK293 cell membranes at 10 uM after 60 mins by scintillation counting method relative to control; conditions: HEK293 cell membranes that express recombinant human ERG, probe [3H] astemizole
[18] = target: Metabotropic glutamate receptor 3 (Rattus norvegicus, UniProt P31422); assay: Positive allosteric modulation of rat mGlu3 receptor expressed in HEK cells assessed as increase in glutamate-induced calcium flux incubated for 142 secs followed by glutamate addition measured after 120 secs by Fluo4-AM dye based fluorescence assay; format: functional, cell-based
Chain of Metabotropic glutamate receptor 3 (P31422 whole entry): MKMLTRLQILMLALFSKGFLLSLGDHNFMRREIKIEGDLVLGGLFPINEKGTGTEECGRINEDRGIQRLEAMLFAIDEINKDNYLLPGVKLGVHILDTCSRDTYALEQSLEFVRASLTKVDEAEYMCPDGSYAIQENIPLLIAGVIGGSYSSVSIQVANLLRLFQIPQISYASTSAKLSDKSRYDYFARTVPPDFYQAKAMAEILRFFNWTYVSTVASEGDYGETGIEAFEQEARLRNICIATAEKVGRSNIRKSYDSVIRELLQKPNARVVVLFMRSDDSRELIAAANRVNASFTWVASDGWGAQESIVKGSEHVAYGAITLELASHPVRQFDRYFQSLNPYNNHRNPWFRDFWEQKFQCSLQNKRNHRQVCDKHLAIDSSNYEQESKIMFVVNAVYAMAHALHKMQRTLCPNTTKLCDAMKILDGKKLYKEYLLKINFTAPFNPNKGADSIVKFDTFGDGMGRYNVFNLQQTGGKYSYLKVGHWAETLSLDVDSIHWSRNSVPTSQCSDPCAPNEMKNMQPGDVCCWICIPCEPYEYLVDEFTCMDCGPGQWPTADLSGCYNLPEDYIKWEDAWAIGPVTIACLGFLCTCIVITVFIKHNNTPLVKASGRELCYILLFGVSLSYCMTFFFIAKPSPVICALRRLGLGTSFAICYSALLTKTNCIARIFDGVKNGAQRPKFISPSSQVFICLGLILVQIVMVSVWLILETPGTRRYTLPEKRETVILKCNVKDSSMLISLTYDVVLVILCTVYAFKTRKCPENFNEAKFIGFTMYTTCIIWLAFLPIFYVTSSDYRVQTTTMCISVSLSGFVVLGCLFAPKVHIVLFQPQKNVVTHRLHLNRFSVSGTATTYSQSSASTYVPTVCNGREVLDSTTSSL

[19] = target: Histamine H2 receptor (Homo sapiens) (UniProt P25021); assay: Displacement of [125I] aminopotentidine from recombinant human H2 receptor expressed in CHOK1 cell membranes at 10 uM after 120 mins by scintillation counting method relative to control; procedure, shortened: as §2
Chain of Histamine H2 receptor (Homo sapiens) (P25021 whole entry): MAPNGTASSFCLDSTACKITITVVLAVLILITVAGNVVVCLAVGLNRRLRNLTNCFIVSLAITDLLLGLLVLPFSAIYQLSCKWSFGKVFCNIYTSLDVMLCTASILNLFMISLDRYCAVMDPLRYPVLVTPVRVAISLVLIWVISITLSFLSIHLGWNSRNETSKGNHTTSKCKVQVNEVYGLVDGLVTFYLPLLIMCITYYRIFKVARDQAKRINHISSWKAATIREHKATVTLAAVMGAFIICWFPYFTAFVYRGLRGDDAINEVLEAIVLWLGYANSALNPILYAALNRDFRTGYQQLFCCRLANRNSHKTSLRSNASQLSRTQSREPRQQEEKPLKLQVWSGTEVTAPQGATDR

[20] = target: Histamine H3 receptor (Homo sapiens) (UniProt Q9Y5N1); assay: Displacement of [3H] N-alpha-methylhistamine from recombinant human H3 receptor expressed in CHOK1 cell membranes at 10 uM after 120 mins by scintillation counting method relative to control; procedure, shortened: as §2
[21] = target: Metabotropic glutamate receptor 2 (Rattus norvegicus, UniProt P31421); assay: Negative allosteric modulation of rat mGlu2 receptor expressed in HEK cells assessed as decrease in glutamate-induced thallium flux incubated for 142 secs followed by glutamate addition measured after 120 secs by Fluo4-AM dye based fluorescence assay; format: functional, cell-based
[22] = species: Mesocricetus auratus; assay: Displacement of [3H] glyburide from KATP in syrian hamster HIT-T15 cell membranes at 10 uM after 120 mins by scintillation counting method relative to control; procedure, shortened: as §2
[23] = species: Rattus norvegicus; assay: Inhibition of rat kainate glutamate receptor at 10 uM relative to control; procedure, shortened: as §1
[24] = species: Homo sapiens; assay: Displacement of [3H] spiperone from recombinant human D4.2 receptor expressed in CHOK1 cell membranes at 10 uM after 120 mins by scintillation counting method relative to control; procedure, shortened: as §1
[25] = target: Mu-type opioid receptor (Homo sapiens) (UniProt P35372); assay: Displacement of [3H] diprenorphine from recombinant human mu opioid receptor expressed in CHOK1 cell membranes at 10 uM after 60 mins by scintillation counting method relative to control; procedure, shortened: as §2
Chain of Mu-type opioid receptor (Homo sapiens) (P35372 whole entry): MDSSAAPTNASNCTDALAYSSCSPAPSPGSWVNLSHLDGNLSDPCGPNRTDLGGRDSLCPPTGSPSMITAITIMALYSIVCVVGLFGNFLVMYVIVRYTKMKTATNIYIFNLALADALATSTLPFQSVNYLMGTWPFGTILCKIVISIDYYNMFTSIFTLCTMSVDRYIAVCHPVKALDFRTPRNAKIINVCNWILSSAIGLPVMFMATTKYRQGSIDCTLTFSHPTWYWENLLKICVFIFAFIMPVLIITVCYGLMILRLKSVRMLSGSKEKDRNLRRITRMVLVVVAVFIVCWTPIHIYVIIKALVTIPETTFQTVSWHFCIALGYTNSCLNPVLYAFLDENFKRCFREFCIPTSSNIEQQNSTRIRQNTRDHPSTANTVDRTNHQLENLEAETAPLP

[26] = target: Kappa-type opioid receptor (Homo sapiens) (UniProt P41145); assay: Displacement of [3H] diprenorphine from recombinant human kappa opioid receptor expressed in HEK293 cell membranes at 10 uM after 60 mins by scintillation counting method relative to control; procedure, shortened: as §2
Chain of Kappa-type opioid receptor (Homo sapiens) (P41145 whole entry): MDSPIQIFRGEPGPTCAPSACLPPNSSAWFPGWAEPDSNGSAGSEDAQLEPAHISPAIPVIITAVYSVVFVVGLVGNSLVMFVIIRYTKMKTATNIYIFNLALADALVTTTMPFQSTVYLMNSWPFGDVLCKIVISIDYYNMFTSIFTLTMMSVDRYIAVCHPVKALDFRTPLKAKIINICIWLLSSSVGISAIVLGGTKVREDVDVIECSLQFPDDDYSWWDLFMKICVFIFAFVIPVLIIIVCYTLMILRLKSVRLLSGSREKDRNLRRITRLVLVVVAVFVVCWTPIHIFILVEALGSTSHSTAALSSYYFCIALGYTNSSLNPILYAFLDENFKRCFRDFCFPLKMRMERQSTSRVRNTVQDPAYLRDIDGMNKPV

[27] = Brain to plasma partition coefficient, Kp of the compound in Sprague-Dawley rat at 0.2 to […], iv administered as cassette dose measured at […] post dose by LC-MS/MS analysis; format: ADME, organism-based; conditions: brain and plasma

Chain of Interleukin-1 receptor type 1 (Mus musculus) (P13504 whole entry): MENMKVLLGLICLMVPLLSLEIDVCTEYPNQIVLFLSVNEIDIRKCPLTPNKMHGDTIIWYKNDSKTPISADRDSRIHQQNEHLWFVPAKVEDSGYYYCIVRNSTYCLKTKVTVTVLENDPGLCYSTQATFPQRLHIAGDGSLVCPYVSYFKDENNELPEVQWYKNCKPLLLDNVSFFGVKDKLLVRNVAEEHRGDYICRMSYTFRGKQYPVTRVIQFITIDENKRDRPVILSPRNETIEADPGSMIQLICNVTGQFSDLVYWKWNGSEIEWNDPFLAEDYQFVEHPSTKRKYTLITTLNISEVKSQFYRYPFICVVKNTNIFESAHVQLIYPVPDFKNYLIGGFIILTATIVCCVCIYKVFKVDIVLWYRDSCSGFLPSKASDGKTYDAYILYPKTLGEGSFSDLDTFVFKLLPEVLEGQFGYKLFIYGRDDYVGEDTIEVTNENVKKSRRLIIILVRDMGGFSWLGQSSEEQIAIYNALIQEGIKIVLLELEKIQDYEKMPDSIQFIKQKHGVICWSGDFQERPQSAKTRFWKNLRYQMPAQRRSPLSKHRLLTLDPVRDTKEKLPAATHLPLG

For `COc1ccc(-c2c(C)nn3c(C(F)(F)F)cc(C)nc23)c(F)c1F`, the inhibition [1] was < 50%, the Activity [2] was “Toxic” and the inhibition [3] was < 50%. For the same compound, the inhibition at 10 µM [4] was < 50%, the inhibition [5] was < 50% and the Activity [6] was 76.8%. The inhibition [7] was < 50%, the inhibition [8] was < 50% and the EC50 [9] was > 10 µM. The inhibition [10] was < 50%, the IC50 [11] was > 10 µM and the inhibition [12] was < 50%. The inhibition [13] was < 50%, the IC50 [14] was 24.7 µM and the inhibition [15] was < 50%. The inhibition [16] was < 50%, the inhibition at 1 h, 10 µM [17] was < 50% and the EC50 [18] was > 10 µM. For the same compound, the inhibition [19] was < 50%, the inhibition [20] was < 50% and the IC50 [21] was > 10 µM. For the same compound, the inhibition [22] was < 50%, the inhibition [23] was < 50% and the inhibition [24] was < 50%. For the same compound, the inhibition [25] was < 50%, the inhibition [26] was < 50% and the Kp at […] [27] was 4.3.
